Test results published in ChEMBL document CHEMBL4834456, “Discovery of 3,4-dihydrobenzo[f][1,4]oxazepin-5(2H)-one derivatives as a new class of ROCK inhibitors for the treatment of glaucoma” (Bioorg Med Chem Lett, 2021).
The source made the active and inactive calls. The calls are words filed in the database; no cut-off is given here.

Key:
[1] = biological target: T1, Rho-associated protein kinase 2 (Homo sapiens, UniProt O75116); experiment: Inhibition of wild type partial length human ROCK1 (M1 to T431 residues) expressed in Mammalian expression system by Euro-fins kinase profiler assay
In short: (§1)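 IC50 values from the Eurofins Kinase Profiler service; averages of two independent experiments, mean ± SD.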
Target sequence in this assay (O75116 whole entry, the tested form may be a part): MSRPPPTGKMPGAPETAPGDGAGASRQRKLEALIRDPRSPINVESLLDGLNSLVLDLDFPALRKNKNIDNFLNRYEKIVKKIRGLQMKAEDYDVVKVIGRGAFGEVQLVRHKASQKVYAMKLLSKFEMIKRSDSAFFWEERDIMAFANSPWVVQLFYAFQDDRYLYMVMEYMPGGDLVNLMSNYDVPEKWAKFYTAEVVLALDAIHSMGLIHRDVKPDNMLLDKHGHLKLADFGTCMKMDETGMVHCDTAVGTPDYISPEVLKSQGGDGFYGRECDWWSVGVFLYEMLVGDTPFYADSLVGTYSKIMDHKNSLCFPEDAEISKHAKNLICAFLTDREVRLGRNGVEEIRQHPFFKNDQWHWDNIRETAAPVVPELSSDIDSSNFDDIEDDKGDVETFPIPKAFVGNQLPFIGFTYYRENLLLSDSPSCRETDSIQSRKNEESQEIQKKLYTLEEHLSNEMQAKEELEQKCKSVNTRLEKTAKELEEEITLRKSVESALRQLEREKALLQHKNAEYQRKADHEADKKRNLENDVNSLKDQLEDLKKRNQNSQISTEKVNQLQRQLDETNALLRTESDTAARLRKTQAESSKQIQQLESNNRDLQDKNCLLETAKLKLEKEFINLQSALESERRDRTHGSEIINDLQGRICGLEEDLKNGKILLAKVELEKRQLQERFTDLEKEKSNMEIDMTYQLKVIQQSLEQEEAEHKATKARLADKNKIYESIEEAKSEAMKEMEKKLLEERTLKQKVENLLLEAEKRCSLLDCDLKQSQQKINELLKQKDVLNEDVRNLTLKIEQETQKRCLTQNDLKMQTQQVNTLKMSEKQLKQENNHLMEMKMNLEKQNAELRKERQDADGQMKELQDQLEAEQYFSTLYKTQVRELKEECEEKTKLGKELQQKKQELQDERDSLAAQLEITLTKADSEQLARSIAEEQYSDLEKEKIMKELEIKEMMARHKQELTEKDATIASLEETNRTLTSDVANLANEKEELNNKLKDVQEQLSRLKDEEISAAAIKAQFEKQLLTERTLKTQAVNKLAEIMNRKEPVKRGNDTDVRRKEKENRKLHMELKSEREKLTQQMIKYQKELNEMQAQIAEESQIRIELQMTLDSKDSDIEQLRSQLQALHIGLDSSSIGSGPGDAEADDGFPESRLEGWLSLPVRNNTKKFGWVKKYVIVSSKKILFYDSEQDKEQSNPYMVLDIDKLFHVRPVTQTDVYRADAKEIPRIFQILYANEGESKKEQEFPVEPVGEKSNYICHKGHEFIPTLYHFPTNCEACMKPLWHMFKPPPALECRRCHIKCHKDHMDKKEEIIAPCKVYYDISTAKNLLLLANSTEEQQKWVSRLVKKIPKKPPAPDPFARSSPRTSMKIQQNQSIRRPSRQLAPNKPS

[2] = biological target: T2, Rho-associated protein kinase 1 (Homo sapiens, UniProt Q13464); experiment: Inhibition of wild type partial length human ROCK1 (M1 to R415 residues) expressed in mammalian expression system by Euro-fins kinase profiler assay; in short: as §1
Target sequence in this assay (Q13464 whole entry, the tested form may be a part): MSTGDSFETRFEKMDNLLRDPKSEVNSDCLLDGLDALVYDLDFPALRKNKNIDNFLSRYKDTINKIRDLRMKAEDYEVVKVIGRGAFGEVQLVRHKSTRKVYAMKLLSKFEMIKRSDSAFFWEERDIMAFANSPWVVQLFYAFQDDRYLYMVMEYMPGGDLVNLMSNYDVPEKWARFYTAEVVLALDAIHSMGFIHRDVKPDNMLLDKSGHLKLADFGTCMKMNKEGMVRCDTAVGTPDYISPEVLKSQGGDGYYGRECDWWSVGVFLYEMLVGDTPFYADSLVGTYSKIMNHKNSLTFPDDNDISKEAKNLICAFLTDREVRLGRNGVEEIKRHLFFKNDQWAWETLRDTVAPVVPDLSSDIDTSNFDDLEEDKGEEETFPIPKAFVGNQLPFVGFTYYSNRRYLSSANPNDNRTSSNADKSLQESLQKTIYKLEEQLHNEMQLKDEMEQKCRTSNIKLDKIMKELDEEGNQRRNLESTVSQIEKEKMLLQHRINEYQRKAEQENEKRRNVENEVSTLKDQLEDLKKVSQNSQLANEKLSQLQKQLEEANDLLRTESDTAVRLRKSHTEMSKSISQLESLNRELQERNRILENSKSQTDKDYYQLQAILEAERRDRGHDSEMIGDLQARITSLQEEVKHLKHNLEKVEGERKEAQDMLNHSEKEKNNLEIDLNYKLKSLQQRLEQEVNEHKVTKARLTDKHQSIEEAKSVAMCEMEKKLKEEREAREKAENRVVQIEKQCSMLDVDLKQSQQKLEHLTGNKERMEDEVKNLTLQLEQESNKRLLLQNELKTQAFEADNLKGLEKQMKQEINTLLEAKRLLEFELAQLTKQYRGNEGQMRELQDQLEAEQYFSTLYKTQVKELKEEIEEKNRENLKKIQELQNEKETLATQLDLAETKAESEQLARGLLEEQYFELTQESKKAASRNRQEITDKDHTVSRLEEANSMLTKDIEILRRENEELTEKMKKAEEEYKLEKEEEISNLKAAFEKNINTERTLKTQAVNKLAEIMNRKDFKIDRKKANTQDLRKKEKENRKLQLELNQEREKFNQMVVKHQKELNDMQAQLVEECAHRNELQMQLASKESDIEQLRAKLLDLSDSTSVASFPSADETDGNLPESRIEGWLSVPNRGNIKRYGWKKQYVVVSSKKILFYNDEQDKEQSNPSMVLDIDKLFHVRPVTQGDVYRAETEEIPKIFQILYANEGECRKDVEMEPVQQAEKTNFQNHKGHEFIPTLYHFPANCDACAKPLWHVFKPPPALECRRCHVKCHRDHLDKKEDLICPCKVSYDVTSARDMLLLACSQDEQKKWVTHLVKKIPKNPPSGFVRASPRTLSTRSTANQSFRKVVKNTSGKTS

[3] = tested on: SH-SY5Y; experiment: Inhibition of human ROCK in human SH-SY5Y cells assessed as inhibition of phosphorylation of MYPT1 at 0.1 to 1 uM measured after 12 hrs by western blot assay; assay type: cell-based; details: dose 0.1-1 µM
In short: (§2)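 SH-SY5Y cells exposed to compound at 0.1, 0.3 and 1 µM for 12 h. Phospho-MYPT1 assessed by western blot, with immunoblots quantified. Significance versus untreated control by t test.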

[4] = biological target: LIM domain kinase 2 (Homo sapiens) (UniProt P53671); experiment: Inhibition of LIMK2 (unknown origin) at 10 uM
Chain of LIM domain kinase 2 (Homo sapiens) (P53671 whole entry, looked up, the tested form may be a part): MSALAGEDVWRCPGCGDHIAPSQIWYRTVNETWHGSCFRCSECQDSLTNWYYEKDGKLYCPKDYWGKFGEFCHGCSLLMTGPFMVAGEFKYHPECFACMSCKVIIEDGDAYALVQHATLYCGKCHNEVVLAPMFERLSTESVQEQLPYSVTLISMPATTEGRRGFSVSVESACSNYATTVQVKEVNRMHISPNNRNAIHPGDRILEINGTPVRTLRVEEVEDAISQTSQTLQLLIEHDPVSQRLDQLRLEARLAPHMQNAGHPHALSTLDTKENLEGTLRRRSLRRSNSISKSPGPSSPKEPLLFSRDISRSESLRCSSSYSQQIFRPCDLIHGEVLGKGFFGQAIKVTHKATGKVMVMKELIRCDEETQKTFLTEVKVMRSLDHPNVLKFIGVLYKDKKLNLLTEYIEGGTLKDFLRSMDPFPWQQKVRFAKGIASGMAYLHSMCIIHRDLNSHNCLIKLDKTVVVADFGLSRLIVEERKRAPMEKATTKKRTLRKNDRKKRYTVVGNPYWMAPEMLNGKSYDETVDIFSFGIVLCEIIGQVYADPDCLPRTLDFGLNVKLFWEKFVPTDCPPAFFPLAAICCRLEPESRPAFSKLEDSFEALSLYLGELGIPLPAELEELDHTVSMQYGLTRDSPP
In short: (§3)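 Kinase selectivity panel of 100 representative kinases, each tested at a fixed 10 µM; inhibition rate recorded per kinase. Values are averages of two independent experiments, mean ± SD.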

[5] = biological target: T2, Rho-associated protein kinase 1; experiment: Inhibition of ROCK1 (unknown origin) at 10 uM; in short: as §3
Target sequence in this assay (Q13464 2-1354 limits assumed): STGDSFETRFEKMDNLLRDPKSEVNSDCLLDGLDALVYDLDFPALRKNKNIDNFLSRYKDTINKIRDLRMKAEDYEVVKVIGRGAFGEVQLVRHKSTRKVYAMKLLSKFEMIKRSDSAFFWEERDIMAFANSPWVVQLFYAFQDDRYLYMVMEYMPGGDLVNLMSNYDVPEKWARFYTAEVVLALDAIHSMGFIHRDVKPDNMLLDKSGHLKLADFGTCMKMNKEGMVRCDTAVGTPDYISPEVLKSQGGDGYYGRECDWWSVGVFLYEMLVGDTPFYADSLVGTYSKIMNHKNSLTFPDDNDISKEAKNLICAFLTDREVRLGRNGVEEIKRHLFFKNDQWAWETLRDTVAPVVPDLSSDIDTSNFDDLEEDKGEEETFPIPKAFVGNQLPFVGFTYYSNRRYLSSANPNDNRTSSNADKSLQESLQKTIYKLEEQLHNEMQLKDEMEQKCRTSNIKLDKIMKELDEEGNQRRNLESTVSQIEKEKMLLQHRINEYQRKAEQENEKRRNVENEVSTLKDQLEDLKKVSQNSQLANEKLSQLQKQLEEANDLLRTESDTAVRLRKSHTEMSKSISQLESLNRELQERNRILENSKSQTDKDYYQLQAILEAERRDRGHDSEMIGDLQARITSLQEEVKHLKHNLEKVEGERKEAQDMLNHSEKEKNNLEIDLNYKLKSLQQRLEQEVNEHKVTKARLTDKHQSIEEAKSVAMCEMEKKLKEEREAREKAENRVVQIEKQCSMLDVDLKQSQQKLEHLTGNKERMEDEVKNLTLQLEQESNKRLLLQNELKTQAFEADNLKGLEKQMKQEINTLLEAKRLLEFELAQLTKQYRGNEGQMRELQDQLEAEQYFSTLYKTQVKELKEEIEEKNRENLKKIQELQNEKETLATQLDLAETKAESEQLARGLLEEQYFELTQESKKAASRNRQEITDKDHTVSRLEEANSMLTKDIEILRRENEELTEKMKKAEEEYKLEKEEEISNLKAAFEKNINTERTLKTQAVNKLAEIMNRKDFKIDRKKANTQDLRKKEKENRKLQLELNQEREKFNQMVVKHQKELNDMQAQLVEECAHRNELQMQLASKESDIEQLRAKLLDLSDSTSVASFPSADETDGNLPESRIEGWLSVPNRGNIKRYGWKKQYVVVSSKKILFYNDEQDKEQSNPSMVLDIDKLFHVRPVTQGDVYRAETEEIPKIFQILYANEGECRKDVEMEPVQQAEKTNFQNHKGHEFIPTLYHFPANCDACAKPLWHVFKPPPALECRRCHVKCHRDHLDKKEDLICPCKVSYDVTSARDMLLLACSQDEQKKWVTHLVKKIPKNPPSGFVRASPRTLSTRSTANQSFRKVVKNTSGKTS

[6] = biological target: T1, Rho-associated protein kinase 2; experiment: Inhibition of ROCK2 (unknown origin) at 10 uM; in short: as §3
Target sequence in this assay (O75116 whole entry, looked up, the tested form may be a part): as the sequence (O75116 whole entry, the tested form may be a part) above

[7] = tested on: SH-SY5Y; experiment: Effect on MYPT1 expression in human SH-SY5Y cells at 0.1 to 1 uM measured after 12 hrs by western blot assay; assay type: functional, cell-based; details: dose 0.1-1 µM; in short: as §2
[8] = tested on: Oryctolagus cuniculus; experiment: Antiglaucoma activity in topically treated NZW rabbits assessed as reduction of intra ocular pressure measured after 1 hr relative to control; assay type: functional; design: scale not given: the % may be the effect or the level left
In short: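 Ocular normotensive NZW rabbits received 0.3% eye drops topically in one eye and vehicle in the contralateral eye. IOP was followed over several hours after instillation and expressed as reduction from baseline, with the 1 h reading compared against vehicle.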

[9] = Toxicity in topically treated NZW rabbit assessed as hyperaemia measured after 3 hrs; design: species or system Oryctolagus cuniculus; details: in vivo, topical_or_ocular

| Structure (SMILES) | IC50 [1] | IC50 [2] | further results |
| --- | --- | --- | --- |
| COc1cccc(CN2CCOc3cc(-c4ccnc5[nH]ccc45)ccc3C2=O)c1 | 15 nM | 103 nM |  |
| O=C1c2ccc(-c3ccncc3)cc2OCCN1Cc1cccc(C(F)(F)F)c1 | 133 nM | 1960 nM |  |
| COc1cccc(CN2CCOc3cc(-c4cncnc4)ccc3C2=O)c1 | > 10000 nM | > 10000 nM |  |
| COc1cccc(CN2CCCc3cc(-c4ccc5[nH]ncc5c4)ccc3C2=O)c1 | 2110 nM | > 10000 nM |  |
| COc1cccc(CN2CC(C)(C)Oc3cc(-c4ccc5[nH]ncc5c4)ccc3C2=O)c1 | 749 nM | 6010 nM |  |
| COc1cccc(CN2CCOc3cc(-c4ccc(N)nc4)ccc3C2=O)c1 | > 10000 nM | > 10000 nM |  |
| COc1cccc(CN2CCOc3cc(-c4ccncc4)ccc3C2=O)c1 | 3 nM | 93 nM | inhibition [3]: Active; inhibition [4]: Active; inhibition [5]: Active; inhibition [6]: Active; Activity [7]: inactive; Activity [8]: 34.3%; Activity [9]: Non-Toxic |
| N#Cc1cccc(CN2CCOc3cc(-c4ccncc4)ccc3C2=O)c1 | 50 nM | 3100 nM |  |
| O=Cc1cccc(CN2CCOc3cc(-c4ccncc4)ccc3C2=O)c1 | 29 nM | 668 nM |  |
| COC(=O)c1cccc(CN2CCOc3cc(-c4ccncc4)ccc3C2=O)c1 | 9 nM | 208 nM |  |
| O=C1c2ccc(-c3ccncc3)cc2OCCN1Cc1cccc(OC(F)(F)F)c1 | 495 nM | 9240 nM |  |
| COc1cccc(CN2CCOc3cc(-c4ccc5[nH]ncc5c4)ccc3C2=O)c1 | 182 nM | 1080 nM |  |
| COc1cccc(CN2CCOc3cc(-c4ccc5c(c4)OCO5)ccc3C2=O)c1 | > 10000 nM | > 10000 nM |  |
| COc1cccc(CN2CCOc3cc(-c4cnc5[nH]ccc5c4)ccc3C2=O)c1 | 5530 nM | > 10000 nM |  |
| COc1cccc(CN2CCOc3cc(-c4ccnc(N)c4)ccc3C2=O)c1 | 15 nM | 1140 nM |  |
| COc1cccc(CN2COc3cc(-c4ccc5[nH]ncc5c4)ccc3C2=O)c1 | 434 nM | 1460 nM |  |
| COc1cc(CN2CCOc3cc(-c4ccncc4)ccc3C2=O)cc(OC)c1 | 217 nM | 4490 nM |  |
| COc1cccc(CN2CCOc3ccc(-c4ccncc4)cc3C2=O)c1 | 761 nM | > 10000 nM |  |
